The structures appear in SMILES notation. In brackets after ≈: the same amount, converted by molar mass.

Data set [1] has as its system Streptococcus pneumoniae. The data set is described as follows: Antibacterial activity against efflux-mediated macrolide-resistant Streptococcus pneumoniae after 16 to 22 hrs by broth microdilution method. In kind it is functional. In a few lines: (§1)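 Two-fold serial dilutions in microdilution trays, following the CLSI dilution standard for aerobic bacteria. Medium was Mueller–Hinton broth with 5% horse serum for streptococci. Stocks were made at 5 mg/ml in DMF. Inoculum came from a direct colony suspension adjusted by turbidity to about 5 × 10⁴ CFU/well final. Incubation was at 35 °C for 16–22 h. MIC is the lowest concentration completely inhibiting growth (99% inhibition).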
In general terms: Dilution methods test growth across graded concentrations, often in twofold steps.

In data set [2] the test system is Streptococcus pyogenes. The data set is described as follows: Antibacterial activity against efflux-mediated macrolide-resistance Streptococcus pyogenes after 16 to 22 hrs by broth microdilution method. In kind it is functional. An outline of the steps: as §1
Data set [3] has as its system Streptococcus pyogenes. The data set is described as follows: Antibacterial activity against inducible macrolide-lincosamide-streptogramin-resistant Streptococcus pyogenes 16 to 22 hrs by broth microdilution method. In kind it is functional. An outline of the steps: as §1
Another data set concerns Enterococcus faecalis. The data set is described as follows: Antibacterial activity against Enterococcus faecalis ATCC 29212 after 16 to 22 hrs by broth dilution method. In kind it is functional. An outline of the steps: (§2)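 Broth microdilution per the CLSI approved standard (sixth edition), using two-fold serial dilutions of compound in Mueller–Hinton broth. Stocks at 5 mg/ml in DMF. Inoculum came from a direct colony suspension adjusted by turbidity to about 5 × 10⁴ CFU/well final. Trays were incubated at 35 °C for 16–22 h. MIC is the lowest concentration completely inhibiting growth (99% inhibition).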

In data set [4] the test system is Streptococcus pyogenes. The data set is described as follows: Antibacterial activity against erythromycin-susceptible Streptococcus pyogenes after 16 to 22 hrs by broth microdilution method. In kind it is functional. An outline of the steps:
(§3)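 Streptococci tested by CLSI broth microdilution in Mueller–Hinton broth with 5% horse serum, using two-fold serial dilutions. Compounds were dissolved in DMF at 5 mg/ml (stock). Inoculum was a turbidity-adjusted direct colony suspension giving about 5 × 10⁴ CFU/well. Trays were held at 35 °C for 16–22 h. MIC is the lowest concentration completely inhibiting growth (99%).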

The test system of another data set is Haemophilus influenzae. The data set is described as follows: Antibacterial activity against Haemophilus influenzae ATCC 49247 after 16 to 22 hrs by broth dilution method. In kind it is functional. In a few lines: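 Microdilution trays following the CLSI standard, with two-fold serial dilutions in supplemented broth suited to H. influenzae. DMF stocks at 5 mg/ml. Inoculum prepared from a turbidity-adjusted direct colony suspension to about 5 × 10⁴ CFU/well final. Incubated at 35 °C for 16–22 h. MIC is the lowest concentration giving complete (99%) growth inhibition.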

The test system of another data set is Staphylococcus aureus. The data set is described as follows: Antibacterial activity against Staphylococcus aureus ATCC 29213 after 16 to 22 hrs by broth microdilution method. In kind it is functional. An outline of the steps:
as §2

The next data set concerns Moraxella catarrhalis. As to the kind of experiment: Antibacterial activity against Moraxella catarrhalis ATCC 23246 after 16 to 22 hrs by broth dilution method. In kind it is functional. In a few lines:
as §2

Data set [5] relates to Streptococcus pneumoniae. As to the kind of experiment: Antibacterial activity against constitutive macrolide-lincosamide-streptogramin-resistant Streptococcus pneumoniae after 16 to 22 hrs by broth microdilution method. In kind it is functional. In a few lines: as §1
A short description of data set [6]: Chemical stability in 0.01 M artificial gastric juice assessed as half life at 37 degC. In kind it is physicochemical. In a few lines:
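Acid degradation followed as pseudo-first-order kinetics. Rate constants came from an exponential fit of reactant concentration versus time, and t1/2 was calculated from k.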

For data set [7], the system named is Streptococcus pneumoniae. As to the kind of experiment: Antibacterial activity against erythromycin-susceptible Streptococcus pneumoniae after 16 to 22 hrs by broth microdilution method. In kind it is functional. An outline of the steps: as §3
Another data set has as its system Escherichia coli. The data set is described as follows: Antibacterial activity against Escherichia coli ATCC 25922 after 16 to 22 hrs by broth dilution method. In kind it is functional. In a few lines: as §2

Consider `CC[C@H]1OC(=O)[C@H](C)[C@@H](O[C@H]2C[C@@](C)(OC)[C@@H](O)[C@H](C)O2)[C@H](C)[C@@H](O[C@@H]2O[C@H](C)C[C@H](N(C)C)[C@H]2O)[C@](C)(O)C[C@@H](C)CN(CCCNC(=O)Nc2cccc3ccccc23)[C@H](C)[C@@H](O)[C@]1(C)O`, for which the MIC is 4 µg/mL (≈ 4.16 µM) in the data set with Streptococcus pneumoniae [1]; 4 µg/mL (≈ 4.16 µM) against Streptococcus pyogenes [2]; 2 µg/mL (≈ 2.08 µM) with Streptococcus pyogenes [3]; 4 µg/mL (≈ 4.16 µM) against Enterococcus faecalis; at most 0.125 µg/mL against Streptococcus pyogenes [4]; 1 µg/mL (≈ 1.04 µM) with Haemophilus influenzae. Moreover, the MIC against Staphylococcus aureus was 0.5 µg/mL (≈ 0.52 µM); in the data set with Moraxella catarrhalis it was 0.5 µg/mL (≈ 0.52 µM); in the data set with Streptococcus pneumoniae [5], above 64 µg/mL; in the data set on Streptococcus pneumoniae [7], at most 0.125 µg/mL; in the data set on Escherichia coli, 8 µg/mL (≈ 8.32 µM). Further, in [6], the half-life amounted to 119 min.

Consider `CC[C@H]1OC(=O)[C@H](C)[C@@H](O[C@H]2C[C@@](C)(OC)[C@@H](O)[C@H](C)O2)[C@H](C)[C@@H](O[C@@H]2O[C@H](C)C[C@H](N(C)C)[C@H]2O)[C@](C)(O)C[C@@H](C)CN(CCCN(CCC#N)C(=O)Nc2cccc3ccccc23)[C@H](C)[C@@H](O)[C@]1(C)O`, for which the MIC in the data set on Streptococcus pneumoniae [1] was 16 µg/mL (≈ 15.8 µM); with Streptococcus pyogenes [2] it was 8 µg/mL (≈ 7.89 µM); against Streptococcus pyogenes [3], 8 µg/mL (≈ 7.89 µM); in the data set on Enterococcus faecalis, 16 µg/mL (≈ 15.8 µM); against Streptococcus pyogenes [4] it was at most 0.125 µg/mL; with Haemophilus influenzae, 4 µg/mL (≈ 3.94 µM). In addition, the MIC against Staphylococcus aureus was 1 µg/mL (≈ 0.986 µM); against Moraxella catarrhalis, 0.5 µg/mL (≈ 0.493 µM); in the data set with Streptococcus pneumoniae [5] it was 64 µg/mL (≈ 63.1 µM); with Streptococcus pneumoniae [7] it was at most 0.125 µg/mL; against Escherichia coli it was 8 µg/mL (≈ 7.89 µM). Also, the half-life in [6] was determined as 108 min.

Broadly, the half-life is the time needed for the level to fall by half in the phase considered.

For the origin of these results see ChEMBL document CHEMBL1153576, “Novel ureas and thioureas of 15-membered azalides with antibacterial activity against key respiratory pathogens” (Eur J Med Chem, 2009).
